Source: paper PMC8395693 (JACS Au, 2021)

system: MDA-MB-231; test: Transmission electron microscopy of mitochondrial morphology; assay type: cell-based; conditions: AuTri-9 10 µM, 1 h
How it was run: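 MDA-MB-231 cells were exposed to the test compound for 1 h. Vehicle wells received 1% DMSO. Reference inducers were run alongside: staurosporine (apoptosis), hydrogen peroxide (necrosis), rapamycin (autophagy) and erastin (ferroptosis). Mitochondria were imaged by TEM. Maximal cristae width was measured in 10 randomly chosen cells on randomly chosen mitochondria, with up to 3 cristae per mitochondrion and 100 cristae per cell, given as mean ± s.e.m.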

Row | SMILES | morphological changes in mitochondria (TEM)
1 | OO [H2O2, hydrogen peroxide] | mitochondrial structure remains intact
2 | CCOc1ccccc1-n1c(C(C)N2CCN(C(=O)COc3ccc(Cl)cc3)CC2)nc2ccccc2c1=O (centres unmarked) [erastin] | mitochondrial shrinkage
3 | CO[C@H]1C[C@@H]2CC[C@@H](C)[C@@](O)(O2)C(=O)C(=O)N2CCCC[C@H]2C(=O)O[C@H]([C@H](C)C[C@@H]2CC[C@@H](O)[C@H](OC)C2)CC(=O)[C@H](C)/C=C(\C)[C@@H](O)[C@@H](OC)C(=O)[C@H](C)C[C@H](C)/C=C/C=C/C=C/1C [rapamycin] | no distinct morphological changes to mitochondria
4 | CN[C@@H]1C[C@H]2O[C@@](C)([C@@H]1OC)n1c3ccccc3c3c4c(c5c6ccccc6n2c5c31)C(=O)NC4 [staurosporine] | no distinct morphological changes to mitochondria

system: not given; test: not given; conditions: based on gold; cited from earlier work

Row | SMILES | MTD (maximum tolerated dose)
5 | CC(=O)OC[C@H]1O[C@@H]([S-])[C@H](OC(C)=O)[C@@H](OC(C)=O)[C@@H]1OC(C)=O.CCP(CC)CC.[Au+] [auranofin] | 12 mg/kg

system: MDA-MB-231; test: Cell viability; assay type: cell-based; conditions: Homo sapiens, MDA-MB-231, 72 h, read-out: IC50 value
How it was run: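 Test compounds were added from stock solutions so that the final DMSO was <1%, and MDA-MB-231 cells were incubated with them for 72 h. Viability was read after exposure and IC50 derived. Data are mean ± s.e.m., n = 3.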

Row | SMILES | IC50
6 | c1cnc2c(c1)ccc1cccnc12 [1,10-phenantrholine] | 7.21 ± 1.68 µM
7 | Cc1ccnc2c1ccc1c(C)ccnc12 [4,7-dimethylphenanthroline] | 14.1 ± 2.58 µM

same assay, conditions: read-out: IC50 value; MDA-MB-231, MTT assay, 72 h, mean ± s.e.m., n = 3

Row | SMILES | IC50
8 | [Au+].[F][Sb-]([F])([F])([F])([F])[F].c1ccc(-c2ccccn2)nc1.c1ccc(P(c2ccccc2)c2ccccc2)cc1 [AuTri-3] | 6.56 ± 0.354 µM
9 | [Au+].[F][Sb-]([F])([F])([F])([F])[F].c1ccc([As](c2ccccc2)c2ccccc2)cc1.c1cnc2c(c1)ccc1cccnc12 [AuTri-4] | 3.98 ± 0.359 µM
10 | [F][Sb-]([F])([F])([F])([F])[F].[Na+] [NaSbF6] | > 50 µM
11 | CC(=O)OC[C@H]1O[C@@H]([S-])[C@H](OC(C)=O)[C@@H](OC(C)=O)[C@@H]1OC(C)=O.CCP(CC)CC.[Au+] [auranofin] | 1.31 ± 0.15 µM
12 | c1ccc(-c2ccnc3c2ccc2c(-c4ccccc4)ccnc23)cc1 [bathophenanthroline] | 7.48 ± 1.64 µM
13 | c1ccc(-c2ccccn2)nc1 [bipyridine] | 17.5 ± 0.354 µM
14 | N.N.[Cl][Pt][Cl] [cisplatin] | 34.6 ± 0.783 µM
